Screening data from PubChem BioAssay.
The list is not random: actives were taken first. Their share in the collection is about 1.5%.
EBI2 antag – antagonists of human EBI2 receptor; P32249; EBI2 beta-arrestin recruitment, luminescence, 7a,25-OHC stimulated; inhibition, % at 5 µM; 0.81% of 360,000 active; AID 651636; in the data active = inhibition above about 38%;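 also: enzyme fragment complementation signal reports receptor beta-arrestin coupling in cells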
APJ ag – APJ receptor agonism; activation, % at 20 µM; 0.11% of 330,000 active; CHO-K1 APJ PathHunter beta-arrestin, luminescence; 0% DMSO wells, 100% apelin; P35414;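 active = activation more than six SD over the plate average, tested at 20 µM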
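system = engineered CHO-K1 APJ arrestin reporter cells | input = 1000 cells per well | timing = overnight seeding, 90 min compound at 25 °C, 1 h detection | measured by = enzyme-fragment complementation luminescence | read-out = beta-arrestin recruitment to APJ as agonist activity, luminescent signal | control set = negative DMSO alone, positive Apelin-13 at 10 nM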
CXCR6 block – inhibitors of human CXCR6 receptor | AID 602244 | 0.36% of 360,000 active | CHO-K1 PathHunter CXCR6 beta-arrestin, luminescence | inhibition, % at 20 µM | O00574; in the data active = inhibition above about 34%, passing the limit was not always enough;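 also: antagonist mode with CXCL16 agonist at 10 nM final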
APJ antagonist – blocks the human apelin receptor APJ | 0.32% of 330,000 active | inhibition, % at 20 µM | CHO-K1 APJ beta-arrestin complementation, luminescence;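 active = inhibition above about 40% at 20 µM, limit read from the data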;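 also: cells challenged with 10 nM apelin-13 agonist together with compound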
CCR6 antagonist – CCR6 (human) receptor antagonism. P51684. CHO-K1 CCR6 PathHunter beta-arrestin, luminescence, CCL20-stimulated. inhibition, % at 20 µM. 0.49% of 340,000 active. AID 493098;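 active = compounds whose inhibition of the agonist-driven luminescence signal at 20 µM reaches about 50%, limit read from the data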;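 also: cells stimulated with CCL20 at 14 nM final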
Target sequence (P51684 whole entry, looked up): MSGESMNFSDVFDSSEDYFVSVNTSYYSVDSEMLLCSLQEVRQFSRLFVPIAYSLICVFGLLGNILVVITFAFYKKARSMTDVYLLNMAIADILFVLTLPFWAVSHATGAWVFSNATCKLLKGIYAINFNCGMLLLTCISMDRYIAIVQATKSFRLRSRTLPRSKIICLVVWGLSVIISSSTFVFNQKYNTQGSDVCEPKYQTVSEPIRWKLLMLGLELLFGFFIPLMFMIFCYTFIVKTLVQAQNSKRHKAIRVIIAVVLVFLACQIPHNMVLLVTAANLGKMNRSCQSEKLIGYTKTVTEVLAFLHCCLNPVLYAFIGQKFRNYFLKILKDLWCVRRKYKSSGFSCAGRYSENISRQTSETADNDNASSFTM
EBI2 antag conf – EBI2 (human) antagonism, single concentration confirmation. shares compounds with EBI2 antag. EBI2 beta-arrestin luminescence, 7a,25-OHC antagonism. inhibition, % at 5 µM. 29% of 2,400 active. AID 651997;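 active = inhibition of at least 50%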
EBI2 agonist – counter-screen for EBI2 antagonists: EBI2 agonist activity | 2,400 tested, under 10 active | activation, % at 5 µM | shares compounds with EBI2 antag | EBI2-expressing cells, agonist mode, luminescence, 60 min; 0% vehicle, 100% 7α,25-dihydroxycholesterol control;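 active = activation of at least 50%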
bGal counter – counter-screen for EBI2 antagonists: E. coli beta-galactosidase inhibition | shares compounds with EBI2 antag | purified beta-galactosidase, luminescent Galacton Star, 15 min | inhibition, % at 5 µM | 1% of 2,400 active | AID 652176;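 active = replicate-average signal at least 3 plate SD below neutral wells, shown as high inhibition, flagging enzyme-inhibiting false positives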;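 also: higher means stronger loss of beta-gal luminescence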
Large screens that a line does not name were inactive (follow-up assays come after a bar, where shown).

Cc1nnc(SCC(=O)Nc2cccc(S(=O)(=O)N3CCCC3)c2)n1C1CC1	none (no result: APJ ag, APJ antagonist, CCR6 antagonist)
Cc1cccc(NS(=O)(=O)c2ccc(C)c(NS(=O)(=O)c3cccs3)c2)c1	none
CCCc1nnc(NC(=O)CCC(=O)NC2CCCC2)s1	none
CC(=O)N1CCOc2ccc(S(=O)(=O)N3CCC(C(=O)NCc4ccccc4)CC3)cc21	EBI2 antag 65 | EBI2 antag conf inactive | EBI2 agonist inactive | bGal counter inactive
CCOc1ccc(CCNC(=O)c2ccc(CS(=O)Cc3ccc(Cl)cc3)o2)cc1 (stereo unspecified)	EBI2 antag 46.2 | EBI2 antag conf inactive | EBI2 agonist inactive | bGal counter inactive
CC(C(=O)Nc1cc(Cl)cc(Cl)c1)N1CCCC1 (stereo unspecified)	none
CN(CCOc1ccc(Cl)cc1)C(=O)C1CCN(C(=O)c2ccc(Cl)cc2)CC1	EBI2 antag 73.6 | EBI2 antag conf inactive | EBI2 agonist inactive | bGal counter inactive
c1ccc(-c2nccc(-c3ccco3)n2)nc1	none
N#Cc1cc(-c2ccc(Cl)cc2)cn(Cc2c(Cl)cccc2Cl)c1=O	EBI2 antag 45.5 | EBI2 antag conf inactive | EBI2 agonist inactive | bGal counter inactive
Cc1cc(C(C)(C)C)oc1C(=O)N1CCN(C(=O)c2oc(C(C)(C)C)cc2C)CC1	EBI2 antag 48 (no result: APJ ag, APJ antagonist) | EBI2 antag conf inactive | EBI2 agonist inactive | bGal counter inactive
NNC(=S)Nc1ccc(S(=O)(=O)N2CCOCC2)cc1	none
COc1cc(NC(=O)N2CCc3nc(Nc4cc(Cl)cc(Cl)c4)ncc3C2)cc(OC)c1OC	EBI2 antag 47 (no result: APJ ag, APJ antagonist, CCR6 antagonist) | EBI2 antag conf inactive | EBI2 agonist inactive | bGal counter inactive
Cc1cccc(NS(=O)(=O)c2ccc(C)c(C(=O)NCC(c3ccco3)N3CCCCC3)c2)c1 (stereo unspecified)	none
CCOC(=O)c1sc(NC(=O)/C=C/c2cnn(CC)c2C)c(C(=O)OCC)c1C	EBI2 antag 40.3 | EBI2 antag conf inactive | EBI2 agonist inactive | bGal counter inactive
CCOCCCNC(=O)c1oc2ccc3c(c2c1C)C(O)CC(C)(C)O3 (stereo unspecified)	none
CC(=O)Nc1sc(N/N=C\c2ccc(O)cc2)nc1-c1cccs1	none
O=C(NCCc1ccc(Cl)cc1)c1ccc(CS(=O)Cc2ccc(Cl)cc2)o1 (stereo unspecified)	EBI2 antag 67.9 | EBI2 antag conf 54.2 | EBI2 agonist inactive | bGal counter inactive
COc1ccccc1N1CCN(Cc2ccc(OC)c(OC)c2OC)CC1	none
O=C1N=c2ccccc2=C1c1sc(Nc2cccc(O)c2)nc1O	none
N#C/C(=C/c1cn(-c2ccccc2)nc1-c1cccc(OCc2ccccc2)c1)C(=O)NCCCn1ccnc1	none
Cc1ccc(S(=O)(=O)N2CC=C(C(=O)NCc3ccc(F)cc3)CC2)cc1	none (no result: CCR6 antagonist)
CC(=O)Nc1ccc(S(=O)(=O)NC2C3(C)CCC(C3)C2(C)C)cc1 (stereo unspecified)	none
O=C(COc1ccc(Cl)cc1)N1CCN(C(=O)c2cccs2)CC1	EBI2 antag 80.0 | EBI2 antag conf inactive | EBI2 agonist inactive | bGal counter inactive
Cc1ccc(S(=O)(=O)N2CCN(C(=O)c3cc4c(s3)CCCC4)CC2)c(C)c1	EBI2 antag 68 | EBI2 antag conf inactive | EBI2 agonist inactive | bGal counter inactive
COc1ccccc1C(=O)NCC(=O)OC(C)C(=O)N1CCOCC1 (stereo unspecified)	none
Cc1ccccc1OCCC(=O)N1CCN(S(=O)(=O)c2ccc(Br)cc2)CC1	EBI2 antag 44 | EBI2 antag conf inactive | EBI2 agonist inactive | bGal counter inactive
O=C(c1ccc(-c2ccccc2)cc1)N1CCN(c2ccccc2)CC1	none
CC(C)Oc1cccc(C(=O)NC(=S)N2CCN(c3ccc(C(F)(F)F)cc3[N+](=O)[O-])CC2)c1	none
O=S(=O)(c1cccc(C(F)(F)F)c1)N1CCN(CC(O)COCc2ccccc2)CC1 (stereo unspecified)	none
